Rows were chosen to be rich in hits. Some 1.4% of all compounds tested hit in one or more screens of this group.
MsrA inhibitor – inhibits bovine methionine sulfoxide reductase A; purified bovine MsrA, absorbance read-out; inhibition, % at 15.5 µM; actives 0.75% (n = 360,000); AID 651718;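 note: 0% = vehicle wells with enzyme and 100% = reference inhibitor wells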
MsrA act – bovine methionine sulfoxide reductase A activation; purified bovine MsrA, absorbance read-out; activation, % at 10.6 µM; actives 0.3% (n = 360,000); AID 602163; in the data active = activation above about 7.5%;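 note: 0% = vehicle and 100% = reference activator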
ARFGAP1 inhibitor – rat ARFGAP1 inhibition; Q62848; Arfgap1-stimulated ARF1 GTP hydrolysis, GDP FP detection; inhibition, % at 16.5 µM; actives 0.26% (n = 360,000); AID 651572;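 active = inhibition above a per-plate limit, mean inhibition of low control wells plus 3 SD, cut at about 25% in these data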;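 note: 0% = DMSO wells with enzyme and 100% = wells lacking Arfgap1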
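Replicates: Single well per compound | Assay system: Truncated rat Arfgap1 GAP domain | Control set: No-Arfgap1 wells (100%) versus DMSO full-reaction wells (0%) | Times: Enzyme reaction 120 min at 25 °C after 20 min preincubation | Reagent: Human ARF1(Δ1-17)-GTP substrate | Measured by: Tracer-displacement fluorescence polarization with EDTA stop, 620/688 nm | Measure: Percent inhibition of Arfgap1-stimulated GTP hydrolysis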
ASAP1 inh – blocks human ASAP1-stimulated Arf1 GTP hydrolysis; Q9ULH1; GDP FP detection; inhibition, % at 16.5 µM; actives 0.19% (n = 360,000); in the data active = inhibition above about 25%;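 note: 0% = vehicle with enzyme and substrate and 100% = no enzyme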
Target sequence (Q9ULH1 325-724 limits assumed): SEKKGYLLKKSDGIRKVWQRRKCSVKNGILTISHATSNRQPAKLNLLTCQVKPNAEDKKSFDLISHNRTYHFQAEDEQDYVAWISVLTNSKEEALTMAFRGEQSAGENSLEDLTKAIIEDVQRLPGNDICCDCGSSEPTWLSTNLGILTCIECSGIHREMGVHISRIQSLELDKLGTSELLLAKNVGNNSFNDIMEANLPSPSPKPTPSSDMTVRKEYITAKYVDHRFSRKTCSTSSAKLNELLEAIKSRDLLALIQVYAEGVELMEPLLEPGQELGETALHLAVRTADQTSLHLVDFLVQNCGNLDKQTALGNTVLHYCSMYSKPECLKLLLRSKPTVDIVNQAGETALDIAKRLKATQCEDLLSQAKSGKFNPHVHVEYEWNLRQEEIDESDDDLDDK
MsrA conf – bovine MsrA inhibition, confirmed; inhibition, % at 15.5 µM; purified bovine MsrA, absorbance read-out; actives 41% (n = 2,300); shares compounds with MsrA inhibitor;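 note: coupled to thioredoxin reductase with NADPH and selenocystamine and DMSO as substrate; 0% = vehicle only and 100% = full effect of reference inhibitor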
* = called active by the depositor. Cut-off read from the data, not from the text of the source, unless noted: active = inhibition above about 4.5%; inactive = the rest.

Screening COc1ccc(S(=O)(=O)N2CCCC(C(=O)NCc3cccnc3)C2)cc1 (configuration not stated) returned MsrA inhibitor -1, MsrA act -5, ARFGAP1 inhibitor -2 and ASAP1 inh -3.
`O=C(O)c1cccc(NC2=C(Cl)C(=O)c3ccccc3C2=O)c1` gave MsrA inhibitor 4.9*, MsrA act -10, ARFGAP1 inhibitor -4, ASAP1 inh 12 and MsrA conf 1.
`Cc1cc(C)cc(NC(=O)CSc2nc(N)c(NC(=O)c3cccs3)c(=O)[nH]2)c1` gave MsrA inhibitor 1, MsrA act 0, ARFGAP1 inhibitor -2 and ASAP1 inh -8.
`CN(C)/N=C/c1ccc([N+](=O)[O-])cc1[N+](=O)[O-]` gave MsrA inhibitor 7.7*, MsrA act -1, ARFGAP1 inhibitor -4, ASAP1 inh 3 and MsrA conf 3.
`C=CCNc1nc(NCCNC(C)=O)c2sc(-c3ccccc3)cc2n1` gave MsrA inhibitor 4.7*, MsrA act 3, ARFGAP1 inhibitor 5, ASAP1 inh -6 and MsrA conf 1.
Screening Cc1nc(CN2C(=O)C3(CCC3)ON=C2c2cccc(Cl)c2)cs1 returned MsrA inhibitor -1, MsrA act -2, ARFGAP1 inhibitor -5 and ASAP1 inh 1.
For O=C(CN1CCOCCOCCOCCOCC1)Nc1ccccc1 the results were MsrA inhibitor -1, MsrA act -2, ARFGAP1 inhibitor 2 and ASAP1 inh 17.
O=C(O)CSc1nnc(Cc2ccccc2)n1Cc1ccccc1 was read as MsrA inhibitor -1, MsrA act -4, ARFGAP1 inhibitor 5 and ASAP1 inh -8.
C/C(=N\N(Cc1ccccc1)c1ccccc1)c1cccnc1 was read as MsrA inhibitor 0, MsrA act -2, ARFGAP1 inhibitor 1 and ASAP1 inh -7.
For O=C(N/N=C/c1ccc([N+](=O)[O-])o1)c1cc(-c2ccc(-c3ccccc3)cc2)nc2ccccc12 the results were MsrA inhibitor 1, MsrA act 0, ARFGAP1 inhibitor -2 and ASAP1 inh -7.
O=C(C1=C(O)C(=O)N(CCCn2ccnc2)C1c1cccc(Br)c1)c1ccco1 (configuration not stated) was read as MsrA inhibitor 13*, MsrA act -6, ARFGAP1 inhibitor 9, ASAP1 inh 8 and MsrA conf 7.8*.
Screening COc1ccc(/C=C\C(=O)c2c(O)ccc3c(C)cc(=O)oc23)cc1OC returned MsrA inhibitor 5.2*, MsrA act -3, ARFGAP1 inhibitor 10, ASAP1 inh -9 and MsrA conf 4.
For CN(C)c1nc(C#N)nc(N2CCOCC2)n1 the results were MsrA inhibitor 0, MsrA act -5, ARFGAP1 inhibitor 2 and ASAP1 inh -2.
Screening O=C(O)c1ccc(N=NN2CCCC2)cc1 returned MsrA inhibitor 5.1*, MsrA act -6, ARFGAP1 inhibitor 8, ASAP1 inh 3 and MsrA conf 3.
Screening CN(C)CCNC(=O)c1coc(=O)c(Br)c1 returned MsrA inhibitor 4, MsrA act -3, ARFGAP1 inhibitor 8 and ASAP1 inh 0.
Cc1cccc(N=c2oc3cc(O)ccc3cc2C(N)=O)c1 was read as MsrA inhibitor 8.0*, MsrA act 0, ARFGAP1 inhibitor 5, ASAP1 inh 16 and MsrA conf 10*.
Screening C(=N\N=C\c1cccs1)/c1cccs1 returned MsrA inhibitor 5.1*, MsrA act -1, ARFGAP1 inhibitor 7, ASAP1 inh -2 and MsrA conf 4.7*.
`O=C(CSc1ccc(-c2nc3ccccc3[nH]2)cn1)N1CCN(C(=O)c2ccco2)CC1` gave MsrA inhibitor 5.1*, MsrA act -5, ARFGAP1 inhibitor -7, ASAP1 inh 8 and MsrA conf 2.
For Cc1cccc(-n2c(C)cc(C=C(C#N)C#N)c2C)c1 the results were MsrA inhibitor -1, MsrA act -1, ARFGAP1 inhibitor -2 and ASAP1 inh -5.
Screening CC(C)C[C@H]1CN([C@@H](Cc2ccccc2)CN2CCC[C@@H]2CN2C(=O)C(=O)NC[C@@H]2Cc2ccc(O)cc2)C(=O)C(=O)N1CC1CCCCC1 returned MsrA inhibitor 4.8*, MsrA act -7, ARFGAP1 inhibitor -2, ASAP1 inh 3 and MsrA conf -1.

Source: PubChem (The Scripps Research Institute Molecular Screening Center)
